# Laboratory results published in ChEMBL document CHEMBL1153864, “Phase transfer catalyzed synthesis of bis-quinolines: antileishmanial activity in experimental visceral leishmaniasis and in vitro antibacterial evaluation” (Eur J Med Chem, 2009).
# Active and inactive are the calls of the source. The calls are words filed in the database; no cut-off is given here.
# Experiments:
# [1] = system: Bacillus licheniformis; assay: Antibacterial activity against […] Bacillus licheniformis NCTC 10341 at 5 ug/ml after 24 hrs by agar dilution method; assay type: functional, organism-based
# How it was run: (§1)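 Agar dilution MIC. Compound dissolved in sterile 0.2% DMSO, diluted in distilled water and mixed into molten nutrient agar (pH 7.2–7.4) at 5, 10, 25, 50; plate with 0.2% DMSO as control. Gram-positives grown 18 h in nutrient broth, Gram-negatives in peptone water. Stationary-phase suspension set to 0.5 McFarland, diluted 1:100, spot-inoculated at about 10^5 CFU per loopful. Plates held 24 h at 37 °C (up to 72 h if needed). MIC is the lowest level with no growth.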
# [2] = system: Staphylococcus aureus; assay: Antibacterial activity against Staphylococcus aureus ML6 at 10 ug/ml after 24 hrs by agar dilution method; assay type: functional; conditions: ML6, 24 h; how it was run: as §1
# [3] = system: Escherichia coli; assay: Antibacterial activity against Escherichia coli K-12 Row after 24 hrs by agar dilution method; assay type: functional; how it was run: as §1
# [4] = system: Leishmania donovani; assay: Antileishmanial activity against Leishmania donovani MHOM/IN/1983/AG83 promastigotes infected BALB/c mouse assessed as reduction in spleen parasite burden at 5.5 mg/kg, ip administered two times per week for 4 weeks relative to control; assay type: functional; parameters: scale not given: the % may be the effect or the level left; conditions: route intraperitoneal
# How it was run: (§2)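 BALB/c mice (4-6 weeks) were infected iv with 2 × 10^7 freshly transformed promastigotes. One month later, groups were dosed ip in 0.2% Tween 80 in PBS (0.02 M), twice weekly for one month (8 doses); controls got vehicle only. Mice were killed one month post-treatment and spleen and liver were weighed. Parasite load came from Giemsa impression smears as organ weight (mg) × amastigotes per cell nucleus × 2 × 10^5. Values are mean ± S.E. of 5 mice; unpaired t-test.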
# [5] = system: Proteus mirabilis; assay: Antibacterial activity against Proteus mirabilis 175 at 50 ug/ml after 24 hrs by agar dilution method; assay type: functional; conditions: Proteus mirabilis, 175, 24 h; how it was run: as §1
# [6] = system: Leishmania donovani; assay: Antileishmanial activity against Leishmania donovani MHOM/IN/1983/AG83 promastigotes assessed as induction of vacuolization at 11.5 ug/ml after 2 hrs by transmission electron microscopy; assay type: functional, organism-based
# How it was run: (§3)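 Log-phase promastigotes, grown at 22 °C in M199 with 10% FBS, were exposed for 2 h to the compound; controls received 0.1% DMSO alone. Cells were then sectioned, stained on copper grids with uranyl acetate and lead acetate for 10-15 min each, and examined by TEM for ultrastructural changes.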
# [7] = system: Escherichia coli; assay: Antibacterial activity against Escherichia coli ATCC 25938 at 25 ug/ml after 24 hrs by agar dilution method; assay type: functional, organism-based; how it was run: as §1
# [8] = system: Staphylococcus aureus; assay: Antibacterial activity against Staphylococcus aureus ML145 at 5 ug/ml after 24 hrs by agar dilution method; assay type: functional; conditions: ML145, 24 h; how it was run: as §1
# [9] = system: Vibrio cholerae; assay: Antibacterial activity against Vibrio cholerae 582 at 25 ug/ml after 24 hrs by agar dilution method; assay type: functional; conditions: Vibrio cholerae, 582, 24 h
# [10] = system: Mus musculus; assay: Toxicity in BALB/c mouse assessed as effect on serum glutamate pyruvate transaminase levels at 12.5 mg/kg, ip administered two times per week for 4 weeks; assay type: organism-based; parameters: dose 12.5 mg/kg, route intraperitoneal; conditions: in vivo, 672 h
# How it was run: (§4)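 Normal BALB/c mice were dosed ip twice per week for 4 weeks. Blood was collected one month after treatment, and serum SGPT and SGOT (IU/l) and blood urea (mg/dl) were measured with commercial kits and compared with untreated normal mice.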
# [11] = Down regulation of IL6 release Leishmania donovani MHOM/IN/1983/AG83 infected bacterial liposaccharide-stimulated golden Syrian hamster peritoneal macrophages; assay type: functional, cell-based; conditions: Mesocricetus auratus; Macrophage
# [12] = system: Leishmania donovani; assay: Antileishmanial activity against Leishmania donovani MHOM/IN/1983/AG83 promastigotes infected BALB/c mouse assessed as liver weight at 5.5 mg/kg, ip administered two times per week for 4 weeks; assay type: functional; conditions: route intraperitoneal; how it was run: as §2
# [13] = system: Bacillus licheniformis; assay: Antibacterial activity against […] Bacillus licheniformis NCTC 10341 at 50 ug/ml after 24 hrs by agar dilution method; assay type: functional; conditions: NCTC 10341, 24 h; how it was run: as §1
# [14] = system: Bacillus licheniformis; assay: Antibacterial activity against […] Bacillus licheniformis NCTC 10341 at 25 ug/ml after 24 hrs by agar dilution method; assay type: functional, organism-based; how it was run: as §1
# [15] = system: Pseudomonas aeruginosa; assay: Antibacterial activity against Pseudomonas aeruginosa ATCC 27853 at 5 ug/ml after 24 hrs by agar dilution method; assay type: functional, organism-based; how it was run: as §1
# [16] = system: Pseudomonas aeruginosa; assay: Antibacterial activity against Pseudomonas aeruginosa ATCC 27853 at 25 ug/ml after 24 hrs by agar dilution method; assay type: functional; conditions: ATCC 27853, 24 h; how it was run: as §1
# [17] = Down regulation of TNFalpha release Leishmania donovani MHOM/IN/1983/AG83 infected interferon gamma-stimulated golden Syrian hamster peritoneal macrophages; assay type: functional, cell-based; conditions: Mesocricetus auratus; Macrophage
# [18] = system: Salmonella typhimurium; assay: Antibacterial activity against Salmonella Typhimurium NCTC 74 at 5 ug/ml after 24 hrs by agar dilution method; assay type: functional, organism-based; conditions: Salmonella enterica subsp. enterica serovar Typhimurium; how it was run: as §1
# [19] = system: Vibrio cholerae; assay: Antibacterial activity against Vibrio cholerae 569B after 24 hrs by agar dilution method; assay type: functional
# [20] = system: Escherichia coli; assay: Antibacterial activity against Escherichia coli K-12 Row at 50 ug/ml after 24 hrs by agar dilution method; assay type: functional; how it was run: as §1
# [21] = system: Leishmania donovani; assay: Antileishmanial activity against Leishmania donovani MHOM/IN/1983/AG83 promastigotes assessed as induction of kinetoplast enlargement at 2 ug/ml after 2 hrs by transmission electron microscopy; assay type: functional, organism-based; how it was run: as §3
# [22] = system: Leishmania donovani; assay: Antileishmanial activity against Leishmania donovani MHOM/IN/1983/AG83 promastigotes infected BALB/c mouse assessed as reduction in spleen parasite burden at 12.5 mg/kg, ip administered two times per week for 4 weeks relative to control; assay type: functional; parameters: scale not given: the % may be the effect or the level left; conditions: route intraperitoneal; how it was run: as §2
# [23] = system: Leishmania donovani; assay: Antileishmanial activity against Leishmania donovani MHOM/IN/1983/AG83 promastigotes after 4 hrs by MTT assay; assay type: functional, organism-based; conditions: MHOM/IN/1983/AG83, 4 h
# How it was run: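 AG83 promastigotes kept at 22 °C in M199 + 10% FBS. Log-phase cells (2×10^6/ml) exposed 2 h at 22 °C to 1, 3, 5, 7, 10, 15 compound; DMSO at 0.1% final. Cells washed with PBS, incubated 4 h at 22 °C with MTT (2 mg/ml). Formazan dissolved in DMSO and read at 570 nm; % lysis computed, IC50 by linear regression.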
# [24] = system: Salmonella typhimurium; assay: Antibacterial activity against Salmonella Typhimurium NCTC 74 after 24 hrs by agar dilution method; assay type: functional, Salmonella enterica subsp. enterica serovar Typhimurium; conditions: Salmonella enterica, NCTC 74, 24 h; how it was run: as §1
# [25] = system: Shigella dysenteriae; assay: Antibacterial activity against Shigella dysenteriae 7 NCTC 519/66 at 5 ug/ml after 24 hrs by agar dilution method; assay type: functional, organism-based
# [26] = system: Vibrio cholerae; assay: Antibacterial activity against Vibrio cholerae 582 at 50 ug/ml after 24 hrs by agar dilution method; assay type: functional; conditions: Vibrio cholerae, 582, 24 h
# [27] = system: Mus musculus; assay: Toxicity in BALB/c mouse assessed as effect on blood urea levels at 12.5 mg/kg, ip administered two times per week for 4 weeks; assay type: organism-based; parameters: dose 12.5 mg/kg, route intraperitoneal; conditions: in vivo, 672 h; how it was run: as §4
# [28] = system: Leishmania donovani; assay: Antileishmanial activity against Leishmania donovani MHOM/IN/1983/AG83 promastigotes infected BALB/c mouse assessed as reduction in liver parasite burden at 12.5 mg/kg, ip administered two times per week for 4 weeks relative to control; assay type: functional; parameters: scale not given: the % may be the effect or the level left; conditions: route intraperitoneal; how it was run: as §2
# [29] = system: Shigella dysenteriae; assay: Antibacterial activity against Shigella dysenteriae 7 NCTC 519/66 at 10 ug/ml after 24 hrs by agar dilution method; assay type: functional; conditions: 7 NCTC 519/66, 24 h
# [30] = system: Proteus mirabilis; assay: Antibacterial activity against Proteus mirabilis 175 at 5 ug/ml after 24 hrs by agar dilution method; assay type: functional, organism-based; how it was run: as §1
smiles,measurement,setting,value
Clc1ccc(OCOc2ccc(Cl)c3cccnc23)c2ncccc12,Activity,[1],inactive
same,inhibition at 10 µg/mL,[2],100%
same,MIC,[3],50 µg/mL
same,Activity,[4],75%
same,inhibition at 50 µg/mL,[5],100%
same,Activity,[6],Active
same,Activity,[7],inactive
same,inhibition at 5 µg/mL,[8],100%
same,inhibition at 25 µg/mL,[9],100%
same,Activity,[10],Non-toxic
same,Activity,[11],Active
same,Activity,[12],1120 mg
same,inhibition at 50 µg/mL,[13],100%
same,Activity,[14],inactive
same,Activity,[15],inactive
same,inhibition at 25 µg/mL,[16],100%
same,Activity,[17],Active
same,Activity,[18],inactive
same,MIC,[19],25 µg/mL
same,inhibition at 50 µg/mL,[20],100%
same,Activity,[21],Active
same,Activity,[22],95%
same,IC50,[23],2 µg/mL
same,MIC,[24],50 µg/mL
same,Activity,[25],inactive
same,inhibition at 50 µg/mL,[26],100%
same,Activity,[27],Non-toxic
same,Activity,[28],98.49%
same,inhibition at 10 µg/mL,[29],100%
same,Activity,[30],inactive
